Results published in PubChem BioAssay AID651943 (The Scripps Research Institute Molecular Screening Center, 2012).
Active and inactive are the calls of the source.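 How the source made its calls: active means bacterial viability inhibition with half-maximal concentration IC50 at or below 10 µM; inactive means the rest.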

Test system: E. coli V66 growth, OD600 absorbance, 18 h
Assay: bacterial growth inhibition, late-stage follow-up, counter-screen for AddAB helicase-nuclease inhibitor project, absorbance, dose response, round 2 (AID 651943)
Outline: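 Test system: Uninfected E. coli strain V66, RecBCD+ | Buffer or medium: Cation-adjusted Mueller Hinton broth, 0.1% glycerol | Compound dosing: 10 concentrations, 1:3 steps, highest 118.6 µM | Timing: 18 h bacterial growth with compound at 37 °C | Measured by: OD600 absorbance | Repeats: Three replicates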

`CCn1cc(C(=O)O)c(=O)c2cnc(N3CCN(C(=S)Nc4ccccc4F)CC3)nc21` was tested. Which IC50 did it give?
Its IC50 is > 119 µM (inactive).

For `CCn1cc(C(=O)O)c(=O)c2cnc(N3CCN(C(=S)NC(=O)c4cccc(C)c4)CC3)nc21`, which IC50 is on record?
Its IC50 is > 39.5 µM (inactive).

For `CCn1cc(C(=O)O)c(=O)c2cnc(N3CCN(C(=S)Nc4ccccc4OC)CC3)nc21`, which IC50 is on record?
The IC50 was > 119 µM (inactive).

`CCn1cc(C(=O)O)c(=O)c2cnc(N3CCN(C(=S)Nc4ccc(Cl)cc4)CC3)nc21` was tested. Which IC50 did it give?
Its IC50 is > 39.5 µM (inactive).

Which IC50 does the source give for `CCn1cc(C(=O)O)c(=O)c2cnc(N3CCN(C(=S)NCc4ccccc4)CC3)nc21` here?
Its IC50 is > 119 µM (inactive).

Which IC50 does the source give for `CCn1cc(C(=O)O)c(=O)c2cnc(N3CCN(C(=S)Nc4cccc(C(F)(F)F)c4)CC3)nc21` here?
Its IC50 is 34.4 µM (inactive).
